Bioassay records from PubChem.
The sample as a whole holds a higher share of hits than the screen did.
RORa inhibitor: inhibitors of orphan receptor RORA, primary screen, cell-based, luminescence; CHO-K1 Gal4-RORA LBD luciferase reporter; 0.43% of 65,000 active; Nuclear receptor ROR-alpha (Homo sapiens), P35398; inhibition, % at 10 µM; AID 561, 2006;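 active means inhibition above the mean of all tested compounds plus 3 SD, cut at about 52% in these data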;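 further: 0% = RORA-transfected cells with DMSO and 100% = mock-transfected cells lacking RORA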
Target sequence (P35398 whole entry, looked up, the tested form may be a part): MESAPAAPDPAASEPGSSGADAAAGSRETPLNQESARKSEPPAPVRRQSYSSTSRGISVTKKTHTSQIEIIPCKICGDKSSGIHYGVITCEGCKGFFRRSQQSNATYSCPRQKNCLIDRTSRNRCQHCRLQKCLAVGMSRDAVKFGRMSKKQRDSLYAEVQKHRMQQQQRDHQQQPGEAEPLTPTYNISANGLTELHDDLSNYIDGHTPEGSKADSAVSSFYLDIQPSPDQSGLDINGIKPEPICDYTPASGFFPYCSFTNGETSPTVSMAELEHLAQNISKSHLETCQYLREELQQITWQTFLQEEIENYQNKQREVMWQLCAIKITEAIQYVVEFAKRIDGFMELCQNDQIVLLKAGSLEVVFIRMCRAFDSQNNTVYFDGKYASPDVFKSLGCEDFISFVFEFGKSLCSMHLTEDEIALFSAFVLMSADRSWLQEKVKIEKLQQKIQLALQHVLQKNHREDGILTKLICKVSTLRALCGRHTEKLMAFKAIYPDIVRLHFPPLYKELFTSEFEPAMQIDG
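System: transiently transfected CHO-K1 cells, Gal4-DBD/human RORA-LBD fusion plus 5xGal4-luciferase reporter. Doses: one dose of 10 µM final. Timing: 20 h compound treatment, 37 °C. Measured by: luminescence. Evaluation: % inhibition of basal luciferase versus +RORA/-RORA DMSO controls. Benchmarks: mock-transfected cells as 100%, +RORA DMSO cells as 0%. Replicates: single test per compound.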
The depositor's hits bear a star.

SMILES	RORa inhibitor
COc1ccc(C2C(C(=O)O)CC(=O)N2C2CCCCC2)cc1 (stereo not drawn)	13
O=c1cc(N2CCc3ccccc32)[nH]c(=O)n1Cc1ccc(F)cc1	-10
COc1ccc(C(C)N2CC34C=CC(O3)C(C(=O)O)C4C2=O)cc1 (stereo not drawn)	-5
CCn1c(SCC(=O)Nc2cccc(NC(C)=O)c2)nnc1C(C)C	23
Cn1nnc(NC(=O)CSc2nnnn2-c2ccc(F)cc2)n1	17
Nc1nc(Cl)nc2c1ncn2[C@H]1C[C@H](O)[C@@H](CO)O1	69*
CCOc1ccccc1CNc1ccc(N2CCOCC2)c(C(=O)O)c1	-2
CCCc1cc(NCCN2CCOCC2)n2c(nc3ccccc32)c1C#N	-6
CCC(CO)NCCNC(CC)CO (stereo not drawn)	15
CCn1c2ccc(CC(=O)O)cc2c2cc(CC(=O)O)ccc21	3
CCOc1ccccc1OCC(=O)Nc1ccc(S(=O)(=O)N(C)C)cc1	5
O=P(O)(O)c1ccccc1OCc1ccccc1	-8
COc1ccc(OC)c(-c2cc(C(=O)NCc3ccco3)no2)c1	8
COCCNC(=O)c1cc(-c2ccccc2OC)on1	-52
O=C(O)[C@H](Cc1ccccc1)NC(=O)N1CCOCC1	9
CCOc1ccc2nc(NCCNC(=O)C3CC3)c(C)cc2c1	10
CN(C)/C=N/c1cnc(C(=O)c2ccc(Cl)cc2)n1C	-76
COc1ccc(Cc2nc(-c3cccs3)no2)cc1OC	-10
Oc1ccc(-c2nnc(SCC3CCCCC3)o2)cc1	-59
CS(=O)(=O)N1CCN(c2nc3ccccc3s2)CC1	-58
COc1ccc2c(c1)[nH]c1c(N3CCN(Cc4ccc5c(c4)OCO5)CC3)ncnc12	72*
CCOCC(=O)Nc1ccc(S(=O)(=O)Nc2ncccn2)cc1	28
Cc1ccc(-c2nc(CS(=O)CC(=O)NCc3ccccc3)c(C)o2)cc1 (stereo not drawn)	-13
Cc1ccc(CC2(O)CC(C)N(C)CC2C)c(C)c1 (stereo not drawn)	2
CCCCOC(=O)c1[nH]c2c(c1C)C(=O)CC(c1cc(OC)c(OC)c(OC)c1)C2 (stereo not drawn)	64*
SMILES	RORa inhibitor
CC1CCN(c2nc3ccc(C(=O)O)cc3s2)CC1	92*
Cc1cc(NC(=O)c2ccc3c(c2)OCCO3)no1	59*
COc1ccc(S(=O)(=O)N(CC(=O)N2CCN(C)CC2)c2ccccc2)cc1OC	8
Cc1cccc(-c2noc(Cc3ccccc3)n2)c1	-24
Cc1ccc(C)c(-c2nc3cc(N)ccc3o2)c1	13
O=C(Nc1sc2c(c1C(=O)O)CCCCC2)c1ccco1	-62
Cc1ccc(-n2ncc3c2ncn2c(C)nnc32)cc1C	-60
CCCCC(=O)NCCNc1nc2c(c(=O)n(C)c(=O)n2C)n1Cc1ccc(F)cc1	10
Cc1cc(C)n(S(=O)(=O)c2ccc3ccccc3c2)n1	18
COc1cc(C(C)=O)ccc1OCC(=O)c1cc(C)n(C2CC2)c1C	19
COc1cccc(-c2nnc3n2N=C(C(C)(C)C)CS3)c1	62*
CCOC(=O)C1=C(C)Nc2nc(SCC)[nH]c(=O)c2C1c1ccncc1 (stereo not drawn)	-3
COc1ccccc1-c1nn2c(C(F)(F)F)nnc2s1	0
Cc1cc(C)n(-c2nc(C)nc(N)n2)n1	-24
CCOC(=O)c1[nH]c(C)c(C(=O)Nc2ccc(F)cc2)c1C	8
CCCCOC(=O)C1=C(C)Nc2nnnn2C1c1ccc(OC)c(OC)c1OC (stereo not drawn)	26
CCC(C)(C)n1nnnc1C(c1ccc(N(C)C)cc1)N1CCN(C2CCCCC2)CC1 (stereo not drawn)	-14
Cc1ccc(-c2nc(-c3ccccc3)no2)c(Cl)c1	57*
CCOC(=O)N1CCN(C2=NC3(CCCCC3)C(C#N)C(=O)N2)CC1 (stereo not drawn)	-8
COc1cccc2c1C(=O)c1c(O)c3c(c(O)c1C2=O)C[C@@](O)(C(C)=O)C[C@@H]3O[C@H]1C[C@H](N)[C@H](O)[C@H](C)O1	78*
Clc1ccc(-c2nn3c(Cn4cnc5ccccc54)nnc3s2)c(Cl)c1	1
O=C(Nc1ccc(CN2CCOCC2)cc1)c1cccc(F)c1	-37
O=C(Nc1cccc(Br)c1)c1ccn[nH]1	-54
CC(=O)N1CCn2c3c(c(=O)c4cc(C)ccc42)CCC31 (stereo not drawn)	-2
COc1ccc(-n2c(C)cc(C(=O)Cn3c(NCCO)nc4ccccc43)c2C)cc1	-13
CCOC(=O)CS(=O)(=O)c1nc(-c2ccc(F)cc2)cc(C(F)(F)F)n1	61*
Cc1ccc(CC(CC(=O)O)C(=O)NC2CCCCC2)cc1 (stereo not drawn)	11
Cc1cnc(-c2nnc(N(C)C(=O)c3ccccn3)s2)cn1	-40
O=C(COC(=O)c1cc(=O)[nH]c2ccccc12)NC(=O)NC1CCCCC1	18
CCOC(=O)Cn1nnnc1CN(Cc1ccccc1)Cc1cc2cc(CC)ccc2[nH]c1=O	-58
